Results published in ChEMBL document CHEMBL1152166, “Activation and inhibition of leukotriene A4 hydrolase aminopeptidase activity by diphenyl ether and derivatives” (Bioorg Med Chem Lett, 2008).
Calls of active or inactive are those of the source. No cut-off for these calls is given here.

Tests used:
[1] = biological target: T1, Leukotriene A-4 hydrolase (Homo sapiens, UniProt P09960); experiment: Inhibition of aminopeptidase activity of human recombinant leukotriene A4 hydrolase expressed in Escherichia coli assessed as p-nitroanilide release by spectrophotometry
T1 sequence (P09960 whole entry): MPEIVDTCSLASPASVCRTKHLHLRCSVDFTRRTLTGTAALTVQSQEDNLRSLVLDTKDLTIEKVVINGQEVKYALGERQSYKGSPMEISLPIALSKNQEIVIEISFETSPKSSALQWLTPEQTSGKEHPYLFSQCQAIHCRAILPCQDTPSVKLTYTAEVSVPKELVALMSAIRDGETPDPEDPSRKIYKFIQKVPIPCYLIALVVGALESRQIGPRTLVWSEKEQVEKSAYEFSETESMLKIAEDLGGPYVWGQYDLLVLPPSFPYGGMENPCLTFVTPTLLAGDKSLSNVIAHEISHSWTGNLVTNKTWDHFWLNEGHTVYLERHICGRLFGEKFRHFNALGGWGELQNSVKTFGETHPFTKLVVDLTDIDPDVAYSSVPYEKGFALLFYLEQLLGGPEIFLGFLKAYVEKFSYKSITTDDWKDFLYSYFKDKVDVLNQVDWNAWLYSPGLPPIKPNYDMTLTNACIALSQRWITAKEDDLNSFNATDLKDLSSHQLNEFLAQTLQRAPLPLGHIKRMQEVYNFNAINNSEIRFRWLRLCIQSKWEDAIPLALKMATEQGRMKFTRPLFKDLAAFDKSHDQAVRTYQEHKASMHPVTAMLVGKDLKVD
Outline: (§1)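 Recombinant human LTA4H, expressed from a pET 21a construct in E. coli and purified by ammonium sulfate precipitation, anion-exchange and gel filtration. Aminopeptidase activity was read spectrophotometrically as p-nitroanilide released from Ala-pNA. Values are the average of three experiments with standard deviation. Substrate dependence was examined by Lineweaver–Burk analysis to give apparent Km, Vmax, KA, α and β.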

[2] = biological target: T2, Leukotriene A-4 hydrolase (Homo sapiens) (UniProt P09960); experiment: Inhibition of epoxide hydrolase activity of human recombinant leukotriene A4 hydrolase expressed in Escherichia coli assessed as LTB4 production at 100 uM by RP-HPLC
T2 sequence (whole entry): T1 sequence (P09960 whole entry)

[3] = biological target: T1, Leukotriene A-4 hydrolase; experiment: Activation of aminopeptidase activity of human recombinant leukotriene A4 hydrolase expressed in Escherichia coli assessed as p-nitroanilide release by spectrophotometry; outline: as §1
[4] = biological target: T2, Leukotriene A-4 hydrolase (Homo sapiens); experiment: Activation of aminopeptidase activity of human recombinant leukotriene A4 hydrolase expressed in Escherichia coli assessed as p-nitroanilide release at 100 uM by spectrophotometry; outline: as §1
[5] = biological target: T1, Leukotriene A-4 hydrolase; experiment: Inhibition of epoxide hydrolase activity of human recombinant leukotriene A4 hydrolase expressed in Escherichia coli assessed as LTB4 production by RP-HPLC
[6] = biological target: T2, Leukotriene A-4 hydrolase (Homo sapiens); experiment: Activation of aminopeptidase activity of human recombinant leukotriene A4 hydrolase expressed in Escherichia coli by spectrophotometry in presence of >0.65 mM […]; outline: as §1
[7] = biological target: T2, Leukotriene A-4 hydrolase (Homo sapiens); experiment: Inhibition of aminopeptidase activity of human recombinant leukotriene A4 hydrolase expressed in Escherichia coli by spectrophotometry in presence of <0.65 mM […]; outline: as §1

SMILES	IC50 [1] [µM]	Activity [2]	AC50 [3] [µM]	Activity [4]	IC50 [5] [µM]	Activity [6]	Activity [7]
CCCCCOc1ccc(Oc2ccccc2)cc1	4.13	inactive					
CCCCOc1ccc(Oc2ccccc2)cc1	5.72	inactive					
c1ccc(Oc2ccccc2)cc1 [DIPHENYLETHER]		inactive	6.01	Active			
CCCOc1ccc(Oc2ccc(O)cc2)cc1	5.69	inactive					
CCOc1ccc(Oc2ccc(O)cc2)cc1		inactive	14.8	Active			
NCCOc1ccc(Oc2ccccc2)cc1	0.228				0.035		
CCCCCOc1ccc(Oc2ccc(O)cc2)cc1	2.48	inactive					
CCCCOc1ccc(Oc2ccc(O)cc2)cc1	5.56	inactive					
COc1ccc(Oc2ccc(O)cc2)cc1		inactive	17	Active			

Results, then the compound that gave them:

IC50 [1] [µM]	Activity [2]	AC50 [3] [µM]	Activity [4]	IC50 [5] [µM]	Activity [6]	Activity [7]	SMILES
	inactive	11.1	Active				Oc1ccc(Oc2ccccc2)cc1
	inactive	2.82	Active				CCOc1ccc(Oc2ccccc2)cc1
	inactive	3.39	Active				COc1ccc(Oc2ccccc2)cc1
	inactive				Active	Active	CCCOc1ccc(Oc2ccccc2)cc1
